The record followed here is paper PMC10335114 (RSC Advances, 2023).

What is called inhibition is the percentage by which the read-out fell short of the control. What is called IC50 is the point on the concentration scale where inhibition reaches its midpoint. Read a low IC50 as higher potency.

Holding throughout (type): biochemical
In one experiment the target is T1, h-NTPDase2 (Homo sapiens, UniProt Q9Y5L3).
T1 sequence (Q9Y5L3 1-495): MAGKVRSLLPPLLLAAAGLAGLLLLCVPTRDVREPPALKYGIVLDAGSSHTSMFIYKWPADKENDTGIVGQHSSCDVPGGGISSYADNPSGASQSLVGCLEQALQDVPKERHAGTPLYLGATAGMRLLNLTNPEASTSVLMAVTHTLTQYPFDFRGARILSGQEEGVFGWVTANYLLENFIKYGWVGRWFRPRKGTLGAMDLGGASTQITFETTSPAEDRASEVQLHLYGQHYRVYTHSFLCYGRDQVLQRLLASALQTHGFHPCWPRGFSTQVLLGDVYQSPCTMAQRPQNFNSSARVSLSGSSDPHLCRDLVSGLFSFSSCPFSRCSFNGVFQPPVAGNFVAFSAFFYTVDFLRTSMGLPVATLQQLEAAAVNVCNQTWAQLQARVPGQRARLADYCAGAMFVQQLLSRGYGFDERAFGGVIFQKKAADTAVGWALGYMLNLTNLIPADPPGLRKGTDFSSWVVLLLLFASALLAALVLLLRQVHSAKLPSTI
Description: h-NTPDase2 enzyme inhibition, malachite green assay. The settings on record: for inhibition at 100 µM: read-out: h-NTPDase2 % inhibition ± S.D; for h-NTPDase2 IC50 ± SEM: triplicate, determined for compounds with over 50% inhibition at 100 μM. Summed up: (§1)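 Malachite green assay in 50 mM Tris-HCl, 5 mM CaCl2, pH 7.4. Test compound at 100 μM, in triplicate, incubated 10 min with enzyme: h-NTPDase1 12 ng, h-NTPDase2 37 ng, h-NTPDase3 43 ng, h-NTPDase8 63 ng. Plate read at 630 nm, then substrate (100 μM) added and incubated 15 min at 37 °C. Malachite green reagent added and reading taken up to 6 min.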

Another experiment concerns the target T2, h-NTPDase8 (Homo sapiens, UniProt Q5MY95).
T2 sequence (Q5MY95 1-495): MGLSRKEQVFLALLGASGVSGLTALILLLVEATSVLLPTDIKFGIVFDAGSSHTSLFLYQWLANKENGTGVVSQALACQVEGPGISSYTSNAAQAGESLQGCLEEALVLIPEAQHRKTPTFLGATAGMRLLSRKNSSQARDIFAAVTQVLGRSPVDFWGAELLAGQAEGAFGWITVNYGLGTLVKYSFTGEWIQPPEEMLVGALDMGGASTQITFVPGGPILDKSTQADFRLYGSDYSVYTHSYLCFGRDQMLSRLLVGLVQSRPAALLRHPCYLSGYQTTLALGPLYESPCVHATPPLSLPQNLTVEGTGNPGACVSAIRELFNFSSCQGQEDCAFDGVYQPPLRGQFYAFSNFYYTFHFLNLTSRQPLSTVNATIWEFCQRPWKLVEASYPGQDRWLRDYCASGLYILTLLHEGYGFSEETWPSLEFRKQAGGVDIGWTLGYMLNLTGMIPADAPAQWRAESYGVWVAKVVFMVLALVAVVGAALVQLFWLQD
Briefly: h-NTPDase8 enzyme inhibition, malachite green assay. The settings on record: for inhibition at 100 µM: read-out: h-NTPDase8 % inhibition ± S.D. Put shortly: as §1

A further experiment has as its target T3, h-NTPDase3 (Homo sapiens, UniProt O75355).
T3 sequence (O75355 1-529): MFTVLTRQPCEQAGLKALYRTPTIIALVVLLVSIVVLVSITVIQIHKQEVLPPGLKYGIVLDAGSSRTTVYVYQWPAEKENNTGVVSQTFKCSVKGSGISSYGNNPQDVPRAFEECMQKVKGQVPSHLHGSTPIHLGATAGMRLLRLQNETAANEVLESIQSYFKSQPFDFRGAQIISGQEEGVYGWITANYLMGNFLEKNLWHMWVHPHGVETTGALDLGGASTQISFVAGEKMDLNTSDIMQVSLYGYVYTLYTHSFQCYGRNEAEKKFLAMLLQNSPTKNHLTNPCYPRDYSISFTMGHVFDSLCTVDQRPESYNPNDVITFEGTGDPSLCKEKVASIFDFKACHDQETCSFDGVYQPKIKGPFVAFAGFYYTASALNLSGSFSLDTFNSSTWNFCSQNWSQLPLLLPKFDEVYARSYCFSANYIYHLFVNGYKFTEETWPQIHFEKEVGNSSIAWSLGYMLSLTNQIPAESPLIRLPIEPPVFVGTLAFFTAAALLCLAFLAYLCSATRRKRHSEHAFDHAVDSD
Description: h-NTPDase3 enzyme inhibition, malachite green assay. Put shortly: as §1

A further experiment deals with T4, h-NTPDase1 (Homo sapiens, UniProt P49961).
T4 sequence (P49961 1-510): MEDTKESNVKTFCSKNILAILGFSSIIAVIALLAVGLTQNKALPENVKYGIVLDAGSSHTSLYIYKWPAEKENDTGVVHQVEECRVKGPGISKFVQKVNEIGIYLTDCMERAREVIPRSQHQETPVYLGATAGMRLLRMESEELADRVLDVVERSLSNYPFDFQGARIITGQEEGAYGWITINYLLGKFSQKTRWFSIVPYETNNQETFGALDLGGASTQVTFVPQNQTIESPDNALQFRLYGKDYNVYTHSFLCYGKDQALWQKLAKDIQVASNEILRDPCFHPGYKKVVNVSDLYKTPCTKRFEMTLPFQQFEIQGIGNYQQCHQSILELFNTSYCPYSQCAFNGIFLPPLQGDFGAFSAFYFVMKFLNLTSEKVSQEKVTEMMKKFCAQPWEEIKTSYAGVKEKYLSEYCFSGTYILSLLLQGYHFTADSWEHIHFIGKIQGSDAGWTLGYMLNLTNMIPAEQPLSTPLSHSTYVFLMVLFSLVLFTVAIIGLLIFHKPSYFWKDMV
Description: h-NTPDase1 enzyme inhibition, malachite green assay. As to conditions: for inhibition at 100 µM: read-out: h-NTPDase1 % inhibition ± S.D. Put shortly:
as §1

As to `O=C(O)c1cc(S(=O)(=O)NC2CC2)ccc1Cl` [2d, 2-chloro-5-(N-cyclopropylsulfamoyl)benzoic acid], the inhibition at 100 µM worked out at 19 ± 0.9% at h-NTPDase2, 41 ± 1.4% at h-NTPDase3 (read-out: h-NTPDase3 % inhibition ± S.D) and 3 ± 1.2% on h-NTPDase1. Moreover, the IC50 on h-NTPDase8 came to 280 ± 70 nM.
Take `COc1ccc(NC(=O)c2cccc(S(=O)(=O)N3CCOCC3)c2)cc1` [3f, N-(4-methoxyphenyl)-3-(morpholinosulfonyl)benzamide]: the IC50 is 270 ± 80 nM against h-NTPDase2, 6710 ± 40 nM on h-NTPDase3 and above 100000 nM on h-NTPDase1. Besides, on h-NTPDase2, the “h-NTPDase2 IC50 ± SEM” value is recorded as “sub-micromolar”. Moreover, the inhibition at 100 µM on h-NTPDase8 was found to be 29 ± 4.5%.
Turning to `O=C(c1cc(S(=O)(=O)Nc2ccc(Br)cc2)ccc1Cl)N1CCOCC1` [3i, N-(4-bromophenyl)-4-chloro-3-(morpholine-4-carbonyl)benzenesulfonamide], the inhibition at 100 µM at h-NTPDase2 is 43 ± 1.4%; at h-NTPDase8, 32 ± 3.5%. Further, the IC50 is 720 ± 110 nM on h-NTPDase3 and 2880 ± 130 nM on h-NTPDase1.
In the case of `COc1ccc(NC(=O)c2cc(S(=O)(=O)NCc3ccccc3)ccc2Cl)cc1` [3j, 5-(N-benzylsulfamoyl)-2-chloro-N-(4-methoxyphenyl)benzamide], the IC50 against h-NTPDase2 stood at 290 ± 70 nM; against h-NTPDase3, 3160 ± 120 nM. For the same compound, the “h-NTPDase2 IC50 ± SEM” value on h-NTPDase2 is recorded as “sub-micromolar”. The inhibition at 100 µM was 36 ± 1.7% at h-NTPDase8 and 37 ± 1.3% at h-NTPDase1.
Take `O=C(NC1CC1)c1cc(S(=O)(=O)NC2CC2)ccc1Cl` [4d, 2-chloro-N-cyclopropyl-5-(N-cyclopropylsulfamoyl)benzamide]: the figures for the IC50 on h-NTPDase2, against h-NTPDase8 and at h-NTPDase3 were 130 ± 10 nM, 2460 ± 90 nM and 200 ± 70 nM, respectively. For the same compound, on h-NTPDase2, the “h-NTPDase2 IC50 ± SEM” value is on record as “sub-micromolar”. Moreover, the inhibition at 100 µM at h-NTPDase1 stood at 36 ± 2.4%.
With `Cc1ccc(C(=O)Nc2ccc(S(=O)(=O)O)c3cc(S(=O)(=O)O)cc(S(=O)(=O)O)c23)cc1NC(=O)c1cccc(NC(=O)Nc2cccc(C(=O)Nc3cc(C(=O)Nc4ccc(S(=O)(=O)O)c5cc(S(=O)(=O)O)cc(S(=O)(=O)O)c45)ccc3C)c2)c1` [Suramin, reference compound], the IC50 against h-NTPDase8 stood at 101000 ± 2340 nM.
